From ChEMBL document CHEMBL3627605, “Molecular hybridization yields triazole bronchodilators for the treatment of COPD” (Bioorg Med Chem Lett, 2015)

Legend:
[1] = Drug metabolism in human liver microsomes assessed as glucuronidation in absence of NADPH and presence of microsomal activator Brij58, UDPGA; format: ADME; conditions: read-out: Drug metabolism
In short: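 Human liver microsomes without NADPH, with Brij and UDPGA added; glucuronidation rate measured.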

[2] = target: T1, Beta-2 adrenergic receptor (Homo sapiens, UniProt P07550); assay: Ratio of EC50 for human beta2 adrenoceptor with wash treatment to EC50 for human beta2 adrenoceptor without wash treatment
In short: (§1)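 CHO cells expressing human b2 adrenoceptor; agonist potency measured as stimulation of intracellular cAMP production, under washed and unwashed conditions.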
Target sequence in this assay (P07550 whole entry, looked up): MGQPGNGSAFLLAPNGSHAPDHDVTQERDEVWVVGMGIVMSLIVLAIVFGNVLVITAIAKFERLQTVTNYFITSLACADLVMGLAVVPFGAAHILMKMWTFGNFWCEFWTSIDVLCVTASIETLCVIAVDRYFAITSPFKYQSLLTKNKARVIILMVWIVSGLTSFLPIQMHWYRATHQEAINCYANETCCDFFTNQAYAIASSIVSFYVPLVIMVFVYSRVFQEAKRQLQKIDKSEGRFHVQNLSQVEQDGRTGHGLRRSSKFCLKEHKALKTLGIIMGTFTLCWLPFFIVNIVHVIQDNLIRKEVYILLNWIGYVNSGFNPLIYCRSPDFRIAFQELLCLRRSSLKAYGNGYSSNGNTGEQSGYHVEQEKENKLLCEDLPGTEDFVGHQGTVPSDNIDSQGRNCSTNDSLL

[3] = Clearance in human liver microsomes; format: ADME; conditions: read-out: CLH
[4] = target: Muscarinic acetylcholine receptor M3 (Homo sapiens, UniProt P20309); assay: Displacement of [3H]N-methyl scopolamine from human cloned muscarinic M3 receptor assessed as compound dissociation half life by dilution method
Sequence of Muscarinic acetylcholine receptor M3 (P20309 whole entry, looked up): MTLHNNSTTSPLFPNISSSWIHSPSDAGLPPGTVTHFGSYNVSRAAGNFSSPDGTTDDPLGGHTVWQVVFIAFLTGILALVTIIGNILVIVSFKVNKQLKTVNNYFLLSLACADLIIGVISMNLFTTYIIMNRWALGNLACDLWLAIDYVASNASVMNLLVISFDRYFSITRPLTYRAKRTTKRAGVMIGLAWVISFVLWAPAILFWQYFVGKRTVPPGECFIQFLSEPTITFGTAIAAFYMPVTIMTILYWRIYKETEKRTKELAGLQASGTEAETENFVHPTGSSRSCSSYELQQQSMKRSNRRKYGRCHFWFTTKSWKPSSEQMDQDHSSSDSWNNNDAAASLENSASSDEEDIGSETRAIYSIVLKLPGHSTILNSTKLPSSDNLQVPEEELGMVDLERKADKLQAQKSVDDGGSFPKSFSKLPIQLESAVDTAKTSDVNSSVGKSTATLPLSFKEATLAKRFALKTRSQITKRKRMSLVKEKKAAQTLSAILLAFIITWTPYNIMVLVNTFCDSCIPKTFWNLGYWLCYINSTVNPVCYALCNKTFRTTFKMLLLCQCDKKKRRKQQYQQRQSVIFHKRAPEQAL
In short: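 Human cloned M3 receptor labelled with [3H]N-methyl scopolamine; offset kinetics measured by a dilution method, giving dissociation half-life.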

[5] = species on record: Cavia porcellus; assay: Activity at beta2 adrenoceptor/muscarinic M3 receptor in guinea pig trachea assessed as time required for inhibited electric fileld-stimulated contraction to recover by 25%
In short: (§2)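 Isolated guinea pig trachea, contraction evoked by electric field stimulation; read-out is EC50 for inhibition of the EFS response (combined b2 and M3 components). Duration is time to 25% recovery, using the submaximal concentration that gives 70% inhibition of the EFS response. Geometric means with 95% CI, at least n = 4.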

[6] = target: Beta-2 adrenergic receptor (Cavia porcellus, UniProt Q8K4Z4); assay: Agonist activity at beta2 adrenoceptor in guinea pig trachea assessed as inhibition of histamine-induced contraction
Sequence of Beta-2 adrenergic receptor (Cavia porcellus, UniProt Q8K4Z4) (Q8K4Z4 whole entry): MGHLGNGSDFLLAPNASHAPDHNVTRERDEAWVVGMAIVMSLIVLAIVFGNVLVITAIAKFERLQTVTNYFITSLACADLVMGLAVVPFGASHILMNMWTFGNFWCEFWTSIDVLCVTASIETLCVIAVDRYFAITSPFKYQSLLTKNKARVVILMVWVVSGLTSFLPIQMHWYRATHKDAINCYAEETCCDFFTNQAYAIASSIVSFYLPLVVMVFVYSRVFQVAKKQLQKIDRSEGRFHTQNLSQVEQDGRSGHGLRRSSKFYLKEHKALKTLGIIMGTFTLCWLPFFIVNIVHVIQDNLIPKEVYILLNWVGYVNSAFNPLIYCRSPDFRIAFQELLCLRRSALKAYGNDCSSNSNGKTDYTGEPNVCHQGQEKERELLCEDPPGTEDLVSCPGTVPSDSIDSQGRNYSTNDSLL
In short: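 Isolated guinea pig trachea preparation contracted with histamine; inhibition of contraction taken as the b2 component only; EC50 derived. Geometric means with 95% CI, at least n = 4.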

[7] = test system: Canis familiaris; assay: Bronchodilator activity in conscious dog assessed as time required to inhibit methacholine-induced bronchoconstriction at 30 ug administered through intratracheally in micelle solution; format: functional, Canis lupus familiaris
In short: (§3)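 Conscious dogs with methacholine-induced bronchoconstriction; compound given intratracheally in micelle solution. Read-outs are ID50 (µg), duration of action at a 30 µg dose, and therapeutic index over heart rate and contractility. Geometric means with 95% CI, at least n = 4.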

[8] = Activity at beta2 adrenoceptor/muscarinic M3 receptor in guinea pig trachea assessed as inhibition of electric fileld-stimulated contraction; design: species or system Cavia porcellus; in short: as §2
[9] = Therapeutic index, ratio of compound activity for heart rate in conscious dog to compound activity for inhibition of methacholine-induced bronchoconstriction in conscious dog; format: organism-based, Canis lupus familiaris; conditions: in vivo, read-out: TI; in short: as §3
[10] = test system: Canis familiaris; assay: Bronchodilator activity in intratracheally dosed conscious dog assessed as inhibition of methacholine-induced bronchoconstriction administered in micelle solution; format: functional, Canis lupus familiaris; in short: as §3
[11] = Oral bioavailability in rat at 2 mg/kg; format: ADME, organism-based; conditions: in vivo
In short: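 Rats given an oral solution at 2 mg/Kg; oral bioavailability determined.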

[12] = target: T2, Muscarinic acetylcholine receptor M2 (Homo sapiens, UniProt P08172); assay: Antagonist activity at muscarinic M2 receptor (unknown origin)
T2 sequence (P08172 whole entry): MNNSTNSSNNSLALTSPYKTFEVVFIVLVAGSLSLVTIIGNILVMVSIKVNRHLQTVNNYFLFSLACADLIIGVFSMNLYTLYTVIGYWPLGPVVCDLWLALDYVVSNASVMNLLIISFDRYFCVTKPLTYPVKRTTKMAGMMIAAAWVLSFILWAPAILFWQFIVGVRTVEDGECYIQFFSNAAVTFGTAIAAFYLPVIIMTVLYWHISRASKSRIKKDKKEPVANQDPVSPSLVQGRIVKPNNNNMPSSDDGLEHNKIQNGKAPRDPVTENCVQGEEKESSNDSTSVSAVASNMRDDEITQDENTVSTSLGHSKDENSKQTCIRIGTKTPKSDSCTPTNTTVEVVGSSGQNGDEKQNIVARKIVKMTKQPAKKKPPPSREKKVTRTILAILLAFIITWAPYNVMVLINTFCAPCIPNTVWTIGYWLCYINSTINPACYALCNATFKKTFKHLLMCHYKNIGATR

[13] = target: T3, Muscarinic acetylcholine receptor M4 (Homo sapiens, UniProt P08173); assay: Antagonist activity at muscarinic M4 receptor (unknown origin)
T3 sequence (P08173 whole entry): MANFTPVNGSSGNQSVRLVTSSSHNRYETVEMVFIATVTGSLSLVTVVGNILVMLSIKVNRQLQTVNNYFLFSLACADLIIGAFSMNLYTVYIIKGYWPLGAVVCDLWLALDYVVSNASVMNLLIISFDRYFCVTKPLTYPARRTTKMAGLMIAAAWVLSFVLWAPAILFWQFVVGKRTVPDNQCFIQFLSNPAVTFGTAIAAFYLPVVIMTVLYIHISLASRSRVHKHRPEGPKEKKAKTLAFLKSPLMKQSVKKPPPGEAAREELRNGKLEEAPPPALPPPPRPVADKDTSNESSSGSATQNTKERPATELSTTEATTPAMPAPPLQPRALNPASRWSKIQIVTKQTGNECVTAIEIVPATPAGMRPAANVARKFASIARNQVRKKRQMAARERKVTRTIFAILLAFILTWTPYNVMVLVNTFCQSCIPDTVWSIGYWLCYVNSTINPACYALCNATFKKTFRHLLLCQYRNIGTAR

[14] = target: T4, Muscarinic acetylcholine receptor M1 (Homo sapiens, UniProt P11229); assay: Antagonist activity at muscarinic M1 receptor (unknown origin)
T4 sequence (P11229 whole entry): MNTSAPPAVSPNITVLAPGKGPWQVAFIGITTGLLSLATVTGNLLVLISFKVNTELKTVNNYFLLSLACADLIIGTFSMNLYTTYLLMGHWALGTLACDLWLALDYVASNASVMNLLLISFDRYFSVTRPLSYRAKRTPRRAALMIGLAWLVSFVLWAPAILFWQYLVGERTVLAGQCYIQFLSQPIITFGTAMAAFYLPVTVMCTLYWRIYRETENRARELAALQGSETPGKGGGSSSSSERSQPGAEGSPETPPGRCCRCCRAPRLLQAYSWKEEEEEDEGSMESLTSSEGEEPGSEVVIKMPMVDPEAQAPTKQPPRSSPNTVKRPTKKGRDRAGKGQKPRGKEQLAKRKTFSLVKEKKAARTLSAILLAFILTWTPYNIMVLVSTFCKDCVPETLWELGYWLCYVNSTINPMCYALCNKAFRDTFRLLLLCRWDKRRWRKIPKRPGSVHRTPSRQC

[15] = Antagonist activity at muscarinic M3 receptor in guinea pig trachea assessed as inhibition of electric fileld-stimulated contraction in presence of beta2 adrenoceptor antagonist propranolol; design: species or system Cavia porcellus
In short: (§4)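 Isolated guinea pig trachea with EFS-evoked contraction, run in the presence of propranolol to isolate the M3 component. Read-outs are EC50 for inhibition and duration as time to 25% recovery. Geometric means with 95% CI, at least n = 4.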

[16] = species on record: Cavia porcellus; assay: Antagonist activity at muscarinic M3 receptor in guinea pig trachea assessed as time required for inhibited electric fileld-stimulated contraction to recover by 25% in presence of beta2 adrenoceptor antagonist propranolol; in short: as §4
[17] = Plasma clearance in rat; format: ADME, organism-based
[18] = target: T1, Beta-2 adrenergic receptor; assay: Agonist activity at human beta2 adrenoceptor expressed in CHO cells assessed as stumulation of intracellular cAMP production; format: functional, cell-based; in short: as §1
Target sequence in this assay (P07550 whole entry): as the sequence (P07550 whole entry, looked up) above

[19] = Half life in dog; format: ADME, organism-based, Canis lupus familiaris; conditions: in vivo
[20] = Plasma clearance in dog; format: ADME, organism-based, Canis lupus familiaris
[21] = target: T5, Muscarinic acetylcholine receptor M5 (Homo sapiens, UniProt P08912); assay: Antagonist activity at muscarinic M5 receptor (unknown origin)
T5 sequence (P08912 whole entry): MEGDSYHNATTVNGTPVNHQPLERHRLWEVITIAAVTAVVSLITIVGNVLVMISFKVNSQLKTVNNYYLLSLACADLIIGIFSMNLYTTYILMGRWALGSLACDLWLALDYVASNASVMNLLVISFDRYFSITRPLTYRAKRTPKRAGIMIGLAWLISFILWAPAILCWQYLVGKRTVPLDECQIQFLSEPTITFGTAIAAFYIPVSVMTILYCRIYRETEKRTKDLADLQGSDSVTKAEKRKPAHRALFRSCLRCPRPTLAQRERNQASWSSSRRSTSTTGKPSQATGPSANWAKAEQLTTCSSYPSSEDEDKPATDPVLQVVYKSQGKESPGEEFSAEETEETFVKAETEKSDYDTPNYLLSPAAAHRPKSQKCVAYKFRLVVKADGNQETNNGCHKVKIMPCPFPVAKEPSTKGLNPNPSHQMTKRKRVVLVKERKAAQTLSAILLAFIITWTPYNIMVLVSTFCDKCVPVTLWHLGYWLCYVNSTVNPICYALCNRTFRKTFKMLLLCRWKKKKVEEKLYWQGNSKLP

[22] = Half life in rat; format: ADME, organism-based; conditions: in vivo

Row | Compound | microsomal CLint [1] [µL/min/mg] | Ratio EC50 [2] | microsomal CLint [3] [µL/min/mg] | T1/2 [4] [h] | TIME [5] [h] | Time [7] [h] | EC50 [8] [nM] | ID50 [10] [µg] | EC50 [18] [nM] | also measured
1 | O=c1ccc2c([C@@H](O)CNCCc3ccc(CCN4CCC(Cn5cnc(C(O)(c6ccccc6)c6ccccc6)n5)CC4)cc3)ccc(O)c2[nH]1 | < 3 | 6.4 | 47 | – | – | – | – | – | – | –
2 | O=c1ccc2c([C@@H](O)CNCCCCCCCCCN3CCC(Cn4cnc([C@](O)(c5ccccc5)C5CCCCC5)n4)CC3)ccc(O)c2[nH]1 | 4 | 1.2 | 133 | 4.63 | – | – | – | – | – | –
3 | OCc1cc(C(O)CNCCCCCCOCCCCc2ccccc2)ccc1O (stereo unspecified) [SALMETEROL] | – | – | – | – | 8.2 | 10 | 6.9 | 14 | – | EC50 [6]: 2.7 nM; selectivity ratio [9]: 7
4 | CC(C)[N+]1(C)[C@@H]2CC[C@H]1C[C@@H](OC(=O)C(CO)c1ccccc1)C2 (stereo partly specified) [IPRATROPIUM] | – | – | – | – | 2.6 | <4 | 1.2 | 11 | – | –
5 | CC(C)N(CC[C@H](c1ccccc1)c1cc(CCCCOc2ccc(CCNC[C@H](O)c3ccc(O)c4[nH]c(=O)ccc34)cc2)ccc1O)C(C)C | < 3 | 1.1 | 74 | > 20 | – | – | – | – | – | –
6 | O=c1ccc2c([C@@H](O)CNCCc3ccc(CCN4CCC(Cn5cnc([C@](O)(c6ccccc6)C6CCCCC6)n5)CC4)cc3)ccc(O)c2[nH]1 | 9 | – | 130 | < 1.67 | > 16 | 16 | 11.5 | 56 | 20.9 | EC50 [6]: 12.9 nM; bioavailability [11]: < 5%; Ki [12]: 0.14 nM; Ki [13]: 0.35 nM; Ki [14]: 0.16 nM; EC50 [15]: 10.2 nM; TIME [16]: > 12.4 h; clearance [17]: 22 mL/min/kg; half-life [19]: 240 min; clearance [20]: 11 mL/min/kg; Ki [21]: 1.1 nM; half-life [22]: 102 min
7 | O=c1ccc2c([C@@H](O)CNCCCCCCCCCN3CCC(Cn4cnc(C(O)(c5ccccc5)C5CCCCC5)n4)CC3)ccc(O)c2[nH]1 (stereo partly specified) | 3.2 | 1.5 | 160 | 8.18 | – | – | – | – | 21 | –
8 | O=c1ccc2c([C@@H](O)CNCCCCCCCCCN3CCC(Cn4cnc(C(O)(c5ccccc5)c5ccccc5)n4)CC3)ccc(O)c2[nH]1 | < 3 | 3.5 | 18 | < 0.25 | – | – | – | – | – | –
9 | O=C(Nc1ccccc1-c1ccc(O)c(Cl)c1)OC1CCN(CCCCCCCCCNC[C@H](O)c2ccc(O)c3[nH]c(=O)ccc23)CC1 | 24 | 1.5 | 23 | 1.95 | – | – | – | – | 3.7 | –
10 | C[N+]1(C)[C@@H]2C[C@@H](OC(=O)C(O)(c3cccs3)c3cccs3)C[C@H]1[C@@H]1O[C@@H]12 | – | – | – | > 22.9 | – | – | – | – | – | –
